Calls of active or inactive are those of the source. The rule behind the calls is not given here.

From ChEMBL document CHEMBL1138292, “Discovery of a tetrazole-based growth hormone secretagogue: 4-(hydroxybutyl)carbamic acid 2-{5-[1-(2-amino-2-methylpropionylamino)-2- benzyloxyethyl]tetrazol-1-yl}ethyl ester (BMS-317180)” (J Med Chem, 2007) come the findings set out here.

Series [1] has as its target Growth hormone secretagogue receptor type 1 (Homo sapiens, UniProt Q92847). The series can be described thus: Intrinsic activity at human GHS receptor in H4 glioma cells assessed by measuring intracellular calcium concentration by FLIPR assay. The series is classed as functional, cell-based. The essentials: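 H4 glioma cells with endogenous human GHS receptor expression enhanced by RAGE activation. Agonist-stimulated intracellular calcium mobilization read with a calcium-sensitive fluorescent probe in FLIPR.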

Series [2] is described as follows: Bioavailability in rat. It counts as ADME, organism-based. Conditions: in vivo.
In a further series the test system is Rattus norvegicus. The series can be described thus: Increase in plasma growth hormone level in iv dosed Wistar rat after 15 mins by radioimmunoassay. The series is classed as functional. Conditions: 0.25 h. The method in brief:
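Anesthetized rats, groups of five, dosed iv in 10% ethanol, […] saline (v/v) vehicle at 10 mL/kg. Abdominal aorta blood sampled at 15 min; plasma rat GH measured by a modified radioimmunoassay kit.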

Series [3] concerns Canis familiaris. In words: Increase in plasma growth hormone level in Beagle dog at 0.52 to 52.3 umol/kg, po. It counts as functional, organism-based. Conditions: Canis lupus familiaris. The method in brief:
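Conscious beagle dogs given single oral doses of 0.52 to 52.3 µmol/kg, water as vehicle control; plasma GH followed over a 4 h time course.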

Series [4] in a line: Bioavailability in rat at 15 umol/kg, po. It counts as ADME, organism-based. Conditions: in vivo. The essentials:
(§1)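 Fasted animals (rat, cynomolgus monkey, beagle dog) given single oral doses of 15, 10 and 10 µmol/kg respectively; intravenous reference dose 5 µmol/kg in all species. Oral bioavailability, half-life and plasma clearance derived from the plasma profiles.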

Series [5] in a line: Half life in rat at 15 umol/kg, po. It counts as ADME, organism-based. As to conditions: in vivo. The essentials:
as §1

Series [6] is described as follows: Bioavailability in Beagle dog at 10 umol/kg, po. Conditions: in vivo. It counts as ADME, organism-based, Canis lupus familiaris. The method in brief: as §1
The nature of series [7]: Half life in Beagle dog at 10 umol/kg, po. It counts as ADME, organism-based, Canis lupus familiaris. As to conditions: in vivo. The method in brief:
as §1

Series [8] can be described thus: Plasma clearance in rat at 15 umol/kg, po. The series is classed as ADME, organism-based. The essentials: as §1
Series [9] has as its system Canis familiaris. The series can be described thus: Plasma clearance in Beagle dog at 10 umol/kg, po. It counts as ADME, organism-based, Canis lupus familiaris. Conditions: in vivo. The method in brief: as §1
The subject of a further series is Hepatocyte. The series can be described thus: Toxicity in human hepatocytes upto 250 ug/mL. It counts as cell-based. The method in brief: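 Human hepatocyte hepatotoxicity assay run at concentrations up to 250 µg/mL.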
In the next series the target is Cytochrome P450 3A4 (Homo sapiens, UniProt P08684). In words: Inhibition of CYP3A4. It counts as ADME.
In a further series the target is Cytochrome P450 2C9 (Homo sapiens, UniProt P11712). The series can be described thus: Inhibition of CYP2C9. It counts as ADME.
In the next series the target is Cytochrome P450 2C19 (Homo sapiens, UniProt P33261). The series can be described thus: Inhibition of CYP2C19. It counts as ADME.
For the next series, the target named is Cytochrome P450 2D6 (Homo sapiens, UniProt P10635). The series can be described thus: Inhibition of CYP2D6. The series is classed as ADME.
In another series the target is T1, Cytochrome P450 1A2 (Homo sapiens, UniProt P05177).
T1 sequence (P05177 whole entry): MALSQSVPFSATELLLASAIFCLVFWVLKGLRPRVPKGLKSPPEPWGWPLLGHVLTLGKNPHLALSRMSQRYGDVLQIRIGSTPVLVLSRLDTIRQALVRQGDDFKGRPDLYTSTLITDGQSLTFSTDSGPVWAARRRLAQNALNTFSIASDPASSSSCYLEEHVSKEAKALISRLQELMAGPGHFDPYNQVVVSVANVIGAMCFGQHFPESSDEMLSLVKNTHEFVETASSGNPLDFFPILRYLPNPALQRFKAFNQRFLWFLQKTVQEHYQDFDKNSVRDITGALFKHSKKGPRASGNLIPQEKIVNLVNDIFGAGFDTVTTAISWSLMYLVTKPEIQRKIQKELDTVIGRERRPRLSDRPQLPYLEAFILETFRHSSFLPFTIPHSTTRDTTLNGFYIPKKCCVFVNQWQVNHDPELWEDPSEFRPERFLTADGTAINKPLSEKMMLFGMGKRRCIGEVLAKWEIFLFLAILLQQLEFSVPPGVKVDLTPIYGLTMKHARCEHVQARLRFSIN
In words: Inhibition of CYP1A2. It counts as ADME.

Series [10] in a line: Solubility at pH 4. It counts as physicochemical. Conditions: buffer.
Series [11] concerns Salmonella typhimurium. In words: Mutagenic effect on Salmonella Typhimurium TA98 by Ames test. The series is classed as toxicity, organism-based. Conditions: salmonella enterica subsp. enterica serovar typhimurium.
Series [12] has as its system Salmonella typhimurium. The series can be described thus: Mutagenic effect on Salmonella Typhimurium TA100 by Ames test. It counts as toxicity, organism-based. Conditions: salmonella enterica subsp. enterica serovar typhimurium.
Series [13] concerns Macaca fascicularis. In words: Half life in monkey at 10 umol/kg, po. Conditions: cynomolgus monkey, in vivo.
In series [14] the test system is Macaca fascicularis. The series can be described thus: Bioavailability in monkey at 10 umol/kg, po. Conditions: cynomolgus monkey, in vivo.
Series [15] has as its system Macaca fascicularis. The series can be described thus: Plasma clearance in monkey at 10 umol/kg, po. Conditions: cynomolgus monkey.

Growth hormone secretagogue receptor type 1, sequence (Q92847 whole entry): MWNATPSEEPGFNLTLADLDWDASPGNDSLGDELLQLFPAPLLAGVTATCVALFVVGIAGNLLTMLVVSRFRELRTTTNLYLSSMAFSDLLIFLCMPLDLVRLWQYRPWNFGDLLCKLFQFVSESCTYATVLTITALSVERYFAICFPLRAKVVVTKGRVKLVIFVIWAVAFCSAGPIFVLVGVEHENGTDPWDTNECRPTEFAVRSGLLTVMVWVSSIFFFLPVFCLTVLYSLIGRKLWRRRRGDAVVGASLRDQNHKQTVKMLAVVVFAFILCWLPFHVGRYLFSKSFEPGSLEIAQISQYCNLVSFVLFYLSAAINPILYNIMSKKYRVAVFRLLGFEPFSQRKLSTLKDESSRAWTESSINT
Cytochrome P450 2D6, sequence (P10635 whole entry): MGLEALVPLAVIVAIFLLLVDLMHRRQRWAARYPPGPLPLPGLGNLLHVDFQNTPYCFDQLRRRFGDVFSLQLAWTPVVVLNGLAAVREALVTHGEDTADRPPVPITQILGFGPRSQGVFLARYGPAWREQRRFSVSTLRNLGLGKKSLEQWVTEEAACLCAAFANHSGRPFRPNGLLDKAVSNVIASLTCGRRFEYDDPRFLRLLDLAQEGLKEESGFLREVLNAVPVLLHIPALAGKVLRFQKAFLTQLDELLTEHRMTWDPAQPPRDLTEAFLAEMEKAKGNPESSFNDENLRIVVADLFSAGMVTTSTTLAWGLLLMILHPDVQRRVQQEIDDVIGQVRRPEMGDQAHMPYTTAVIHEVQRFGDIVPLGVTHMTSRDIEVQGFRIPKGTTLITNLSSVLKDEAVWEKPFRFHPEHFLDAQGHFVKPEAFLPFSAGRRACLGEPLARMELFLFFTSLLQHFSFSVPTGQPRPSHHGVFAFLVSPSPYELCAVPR
Cytochrome P450 2C9, sequence (P11712 whole entry): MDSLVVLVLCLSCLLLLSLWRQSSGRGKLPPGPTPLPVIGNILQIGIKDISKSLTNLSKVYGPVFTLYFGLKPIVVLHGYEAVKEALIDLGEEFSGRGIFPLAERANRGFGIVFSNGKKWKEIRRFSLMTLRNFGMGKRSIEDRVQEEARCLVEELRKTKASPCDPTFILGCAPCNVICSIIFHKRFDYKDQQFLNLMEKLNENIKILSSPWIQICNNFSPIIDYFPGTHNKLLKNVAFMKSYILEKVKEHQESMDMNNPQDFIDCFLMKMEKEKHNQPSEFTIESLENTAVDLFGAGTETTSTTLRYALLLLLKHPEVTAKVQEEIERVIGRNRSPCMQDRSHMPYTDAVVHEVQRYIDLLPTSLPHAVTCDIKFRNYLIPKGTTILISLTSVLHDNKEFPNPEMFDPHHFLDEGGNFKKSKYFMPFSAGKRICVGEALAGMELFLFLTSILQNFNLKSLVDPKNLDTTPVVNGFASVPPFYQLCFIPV
Cytochrome P450 2C19, sequence (P33261 whole entry): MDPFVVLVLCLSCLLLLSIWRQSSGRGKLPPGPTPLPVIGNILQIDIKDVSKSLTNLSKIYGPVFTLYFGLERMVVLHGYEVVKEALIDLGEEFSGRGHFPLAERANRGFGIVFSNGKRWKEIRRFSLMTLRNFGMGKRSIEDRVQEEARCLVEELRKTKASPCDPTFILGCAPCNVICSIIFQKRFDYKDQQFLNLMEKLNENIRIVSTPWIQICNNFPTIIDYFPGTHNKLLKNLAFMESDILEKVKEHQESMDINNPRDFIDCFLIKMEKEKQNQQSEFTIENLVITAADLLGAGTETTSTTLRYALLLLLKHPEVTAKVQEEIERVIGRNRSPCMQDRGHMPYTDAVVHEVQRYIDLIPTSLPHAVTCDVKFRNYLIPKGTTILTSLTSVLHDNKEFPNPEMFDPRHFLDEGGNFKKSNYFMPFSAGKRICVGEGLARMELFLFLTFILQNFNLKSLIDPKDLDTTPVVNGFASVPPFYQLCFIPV
Cytochrome P450 3A4, sequence (P08684 whole entry): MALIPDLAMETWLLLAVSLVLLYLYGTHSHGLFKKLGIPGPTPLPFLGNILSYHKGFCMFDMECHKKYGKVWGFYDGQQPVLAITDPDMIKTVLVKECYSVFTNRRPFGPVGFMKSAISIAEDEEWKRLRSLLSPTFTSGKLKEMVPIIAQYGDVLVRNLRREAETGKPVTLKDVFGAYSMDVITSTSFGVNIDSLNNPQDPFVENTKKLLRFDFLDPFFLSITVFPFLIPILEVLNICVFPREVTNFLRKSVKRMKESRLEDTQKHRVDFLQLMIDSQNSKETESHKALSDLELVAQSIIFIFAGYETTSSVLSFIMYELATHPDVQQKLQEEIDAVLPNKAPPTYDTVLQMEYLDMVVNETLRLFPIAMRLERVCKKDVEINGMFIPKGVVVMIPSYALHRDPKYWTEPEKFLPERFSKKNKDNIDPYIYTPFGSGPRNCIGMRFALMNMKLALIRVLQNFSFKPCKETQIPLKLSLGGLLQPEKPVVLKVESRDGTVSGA

Turning to `CC(C)(N)C(=O)N[C@H](COCc1ccccc1)c1nnnn1CCOC(=O)NCCCn1ccnc1`, the EC50 in series [1] came out at 45.3 nM.
Still for that read-out and setting: under `CC(C)(N)C(=O)N[C@H](COCc1ccccc1)c1nnnn1CCOC(=O)NCCO` stands 3 nM; under `CC(C)(N)C(=O)N[C@H](COCc1ccccc1)c1nnnn1CCOC(=O)NCCCO`, 5.5 nM.
For the compound `CC(C)(N)C(=O)N[C@H](COCc1ccccc1)c1nnnn1CCOC(=O)NC[C@H]1CCCO1`, the EC50 in series [1] worked out at 9.5 nM.
The same measure, in the same setting: under `CN(CCCCO)C(=O)OCCn1nnnc1[C@@H](COCc1ccccc1)NC(=O)C(C)(C)N` stands 3.8 nM.
For the compound `CC(=O)N[C@@H]1CCN(C(=O)OCCn2nnnc2[C@@H](COCc2ccccc2)NC(=O)C(C)(C)N)C1`, the EC50 in series [1] amounted to 3.3 nM. In series [2], this compound came in with a bioavailability of under 5%.
Take `CC(C)(N)C(=O)N[C@H](COCc1ccccc1)c1nnnn1CCOC(=O)NCCc1cccc(O)c1`: the EC50 in [1] came to 7.9 nM.
As to `CC(C)(N)C(=O)N[C@H](COCc1ccccc1)c1nnnn1CCOC(=O)NCCCCCO`, in series [1], the EC50 worked out at 14.6 nM.
Still for that read-out and setting: under `CC1(O)CCN(C(=O)OCCn2nnnc2[C@@H](COCc2ccccc2)NC(=O)C(C)(C)N)C1` (stereo partly drawn) stands 10.1 nM.
With `CC(C)(N)C(=O)N[C@H](COCc1ccccc1)c1nnnn1CCOC(=O)NCCCCO`, in series [1], the EC50 came out at 1.9 nM. In the series with Rattus norvegicus, this compound yielded an ED50 of 0.08 µmol/kg. For the same compound, the outcome in the series on Canis familiaris [3] was Active. For the same compound, the bioavailability in series [4] stood at 9%; in series [6], 40%; with Macaca fascicularis [14], 12%. Also, the half-life was 0.7 h in series [5], 2.3 h in series [7] and 1.1 h in the series on Macaca fascicularis [13]. Moreover, the CL/F in series [8] was found to be 213 mL/min/kg; in the series on Macaca fascicularis [15] it was 37 mL/min/kg. In the series on Canis familiaris [9], this compound displayed a clearance of 21 mL/min/kg. In addition, the Activity entry in the series on Hepatocyte, in the series on Salmonella typhimurium [11] and in the series with Salmonella typhimurium [12] was “Non-toxic” each time. Also, the IC50 on Cytochrome P450 3A4, on Cytochrome P450 2C9, at Cytochrome P450 2C19, against Cytochrome P450 2D6 and against Cytochrome P450 1A2 was over 100000 nM in each case. Further, in series [10], the solubility is over 100 mg/mL.
Turning to `CC(=O)NCCCCNC(=O)OCCn1nnnc1[C@@H](COCc1ccccc1)NC(=O)C(C)(C)N`, the concentration for a half-maximal effect (EC50) in series [1] is 82.5 nM.
As to `CC(C)(N)C(=O)N[C@H](COCc1ccccc1)c1nnnn1CCOC(=O)N1CC[C@@H](O)C1`, the EC50 in series [1] stood at 1 nM.
